Compounds with a hit are over-represented: about 1% of the library has one in this group of screens.
Yeast growth tox: yeast growth toxicity, wild-type and mutant, primary screen, cytotoxicity control for eIF2B function restoration project, wild-type and eIF2Bepsilon R284H mutant, A595. S. cerevisiae wild-type growth, A595 turbidity, 16 h. growth inhibition, % at 25 µM (by protocol). actives 0.3% (n = 30,000). AID 685, 2007;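 active means mutant and wild-type yeast strains alike exhibit over 30% growth inhibition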
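Incubation: 16 h growth with compound, 30 °C; Material: S. cerevisiae wild-type or eIF2Bepsilon-R284H mutant strain; Signal: turbidity measured as absorbance at 595 nm; Medium: YPD yeast growth medium; Measure: growth inhibition (%) versus cell controls and blanks; Doses: 25 µM single dose.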
eIF2B yeast act: GCN4-lacZ reporter reduction in eIF2B-epsilon mutant yeast, primary screen, S. cerevisiae, eIF2B-epsilon R284H, Beta-Glo luminescence. inhibition, % at 25 µM (by protocol). actives 0.91% (n = 27,000);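 active means mutant luminescence inhibited past about 50% while wild type luminescence and mutant growth stay under set limits, limit read from the data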
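Assay system: yeast eIF2B-epsilon R284H mutant carrying GCN4–beta-galactosidase fusion / Buffer or medium: YPD / Incubation: 16 h growth with compound at 30 °C, 90 min Beta-Glo step / Detection: Beta-Glo luminescence after Z-buffer lysis, growth by 595 nm absorbance / Read-out: % inhibition of reporter signal and growth versus controls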
A number is an active result.

How did O=C(c1ccccc1F)c1cn(CC(=O)N2CCCCC2)c2ccccc12 do in these assays?
Yeast growth tox: inactive

Results for CCN1C(=O)c2ccccc2Sc2ccc(C(=O)N3CCC4(CC3)OCCO4)cc21 ?
Yeast growth tox: inactive; eIF2B yeast act: inactive

How did CC(C)CCP(=O)(O)c1ccccc1 do in these assays?
Yeast growth tox: inactive; eIF2B yeast act: inactive

How did COCCn1c(-c2ccccc2)cc(C(=O)O)c1C do in these assays?
Yeast growth tox: inactive; eIF2B yeast act: 51

Results for CCCn1ncc(C(=O)O)c1C ?
Yeast growth tox: inactive

What do the screens show for `Cc1c(/C=N/O)c2ccccc2n1C`?
Yeast growth tox: inactive; eIF2B yeast act: inactive

What do the screens show for `CN1C(=O)c2ccccc2Sc2ccc(C(=O)N3CCC4(CC3)OCCO4)cc21`?
Yeast growth tox: inactive; eIF2B yeast act: 63

How did CC12CN3CN(C1)CC(c1ccccc1)(C3)C2=O do in these assays?
Yeast growth tox: inactive; eIF2B yeast act: inactive

What do the screens show for `COP(=O)(OC)C1(Nc2ccc(C)cc2)CCCCC1`?
Yeast growth tox: 49; eIF2B yeast act: inactive

What do the screens show for `CN(C)P(=O)(C(Cl)=C(N1CCCCC1)N1CCCCC1)N(C)C`?
Yeast growth tox: inactive; eIF2B yeast act: 58

What do the screens show for `Cc1cccc(C)c1NC(=O)CN(C)CC(=O)Nc1ccc(C#N)c(Cl)c1`?
Yeast growth tox: inactive; eIF2B yeast act: inactive

How did CC(Cc1ccccc1)[n+]1cc(/N=C(\[O-])Nc2ccccc2)on1 (centres undefined) do in these assays?
Yeast growth tox: inactive
